Test results as given in ChEMBL document CHEMBL3352052, “Bioactive metabolites from Chaetomium aureum: structure elucidation and inhibition of the Hsp90 machine chaperoning activity” (Bioorg Med Chem, 2015).
The source made the active and inactive calls. The calls are words filed in the database; no cut-off is given here.

Key:
[1] = organism: Oryctolagus cuniculus; assay: Inhibition of Hsp90 chaperoning activity in rabbit reticulocyte lysate assessed as progesterone receptor hormone binding activity by liquid scintillation counting analysis
In short: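 Purified PR was bound to PR22 antibody-protein A-sepharose beads and mildly heat-denatured. Then 0.1 μM [3H]-progesterone was added for 3 h on ice, beads washed three times, and bound hormone counted by liquid scintillation.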

[2] = tested on: MDA-MB-231; assay: Cytotoxicity against human MDA-MB-231 cells assessed as cell survival at 10 to 20 uM by MTS assay; type: functional, cell-based
[3] = tested on: HeLa; assay: Cytotoxicity against human HeLa cells assessed as cell survival at 10 to 20 uM by MTS assay; type: functional, cell-based
[4] = tested on: Hs-578T; assay: Induction of Hsp70 overexpression in human Hs578T cells at 10 to 20 uM by Western blot analysis; type: functional, cell-based
In short: (§1)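 Hs578T cells seeded in 6-well plates, treated the next day for 48 h, with medium and drug at the same concentration replaced every 24 h. Cells were harvested at 48 h and lysed, and 10 μg protein lysate was analysed by Western blot with specific antibodies, including rabbit anti-total GR.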

[5] = tested on: MDA-MB-453; assay: Cytotoxicity against human MDA-MB-453 cells assessed as cell survival at 10 to 20 uM by MTS assay; type: functional, cell-based
[6] = tested on: Hs-578T; assay: Cytotoxicity against human Hs578T cells assessed as cell survival at 10 to 20 uM by MTS assay; type: functional, cell-based
[7] = tested on: Hs-578T; assay: Induction of glucocorticoid receptor degradation in human Hs578T cells at 10 to 20 uM by Western blot analysis; type: functional, cell-based; in short: as §1
[8] = tested on: LNCaP; assay: Cytotoxicity against human LNCAP cells assessed as cell survival at 10 to 20 uM by MTS assay; type: functional, cell-based
[9] = tested on: Hs-578T; assay: Induction of Hsp40 degradation in human Hs578T cells at 10 to 20 uM by Western blot analysis; type: functional, cell-based; in short: as §1
[10] = tested on: MCF7; assay: Cytotoxicity against human MCF7 cells assessed as cell survival at 10 to 20 uM by MTS assay; type: functional, cell-based
[11] = tested on: MDA-MB-231; assay: Cytotoxicity against human MDA-MB-231 cells assessed as cell survival at 10 to 20 uM after 48 hrs by MTS assay; type: functional, cell-based
[12] = tested on: LNCaP; assay: Cytotoxicity against human LNCAP cells assessed as cell survival at 10 to 20 uM after 48 hrs by MTS assay; type: functional, cell-based
[13] = tested on: Hs-578T; assay: Cytotoxicity against human Hs578T cells assessed as cell survival at 10 to 20 uM after 48 hrs by MTS assay; type: functional, cell-based

inhibition [1] | Structure (SMILES) | Activity [2] | Activity [3] | Activity [4] | Activity [5] | Activity [6] | Activity [7] | Activity [8] | Activity [9] | Activity [10] | inhibition [11] | inhibition [12] | inhibition [13]
Active | C=CCNC1=C2C[C@@H](C)C[C@H](OC)[C@H](O)[C@@H](C)/C=C(\C)[C@H](OC(N)=O)[C@@H](OC)/C=C\C=C(/C)C(=O)NC(=CC1=O)C2=O | – | – | – | – | – | – | – | – | – | – | – | –
Active | CC[C@H](C)/C=C(C)/C=C/C1=CC2=C(Cl)C(=O)[C@](C)(O)C(=O)C2=CO1 | – | – | – | – | – | – | – | – | – | Active | Active | Active

Structure (SMILES) | inhibition [1] | Activity [2] | Activity [3] | Activity [4] | Activity [5] | Activity [6] | Activity [7] | Activity [8] | Activity [9] | Activity [10] | inhibition [11] | inhibition [12] | inhibition [13]
CC[C@H](C)/C=C(C)/C=C/C1=CC2=C(Cl)C(=O)[C@](C)(OC(C)=O)C(=O)C2=CO1 | Active | inactive | inactive | Active | inactive | inactive | Active | inactive | Active | inactive | – | – | –
